Reference: ChEMBL document CHEMBL4622977, “A CNS-Targeting Prodrug Strategy for Nuclear Receptor Modulators” (J Med Chem, 2020)

Experiments:
[1] = Brain to serum concentration ratio, Kp of the compound in C57BL/6 mouse assessed as bezafibrate level at 9.14 umol/kg, ip by LC-MS/MS analysis; assay type: ADME, organism-based
Procedure, shortened: (§1)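 Brain-to-serum ratio Kp was calculated from brain and serum parent-drug AUC0.5–6 h (ng/g*h). These AUCs came from male C57BL/6 mice (n=3 per time point) given parent drug or equimolar prodrug at […] i.p. in DMSO, sampled at 0.5, 2 and 6 h. Parent acid was quantified by LC-MS/MS with d₆-sobetirome internal standard.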

[2] = AUC (0.5 to 6 hrs) in C57BL/6 mouse serum assessed as bezafibrate level at 9.14 umol/kg, ip by LC-MS/MS analysis; assay type: ADME, organism-based; design: dose 9.14 umol/kg, time upper 6 hr, time lower 0.5 hr, route intraperitoneal; conditions: in vivo
Procedure, shortened: (§2)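 Male wild-type C57BL/6 mice (8−10 weeks, n=3 per time point) received parent drug or equimolar prodrug at […] i.p. in DMSO. Brain and serum were collected at 0.5, 2 and 6 h. Parent acid was quantified by LC-MS/MS against vehicle-tissue standard curves with d₆-sobetirome internal standard. AUC0.5–6 h was computed from the time course; mean ± SEM.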

[3] = Renal toxicity in C57BL/6 mouse assessed effect on Fasn gene expression in kidney at 9.14 umol/kg, ip administered once daily for 7 days by Trizol reagent based RT-qPCR analysis; assay type: organism-based; conditions: in vivo, 168 h
Procedure, shortened: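 Male C57BL/6 mice (n=5) were dosed once daily for 7 days i.p. with parent drug at […], equimolar prodrug, or vehicle. The vehicle was 1:1:8 Kolliphor:NMP:water. Target gene expression was compared between groups per tissue by 2-tailed unpaired t test.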

[4] = Prodrug conversion in C57BL/6 mouse brain assessed as 4-chlorobenzoate formation at 9.14 umol/kg, ip measured up to 6 hrs by LC-MS/MS analysis; assay type: ADME, organism-based; conditions: in vivo, BLD = below limit of detection
Procedure, shortened: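 Male C57BL/6 mice (n=3) received prodrug at […] i.p. in DMSO. Brain was collected at 0.5, 2 and 6 h. The 4-chlorobenzoate cleavage product was sought by LC-MS/MS against a vehicle-brain standard curve with d₆-sobetirome internal standard; the limit was LoQ.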

[5] = Prodrug conversion in C57BL/6 mouse brain assessed as bezafibrate level at 9.14 umol/kg, ip measured after 1 hr in presence of FAAH inhibitor PF-3845 by LC-MS/MS analysis; assay type: ADME, organism-based; conditions: in vivo
Procedure, shortened: (§3)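 Male C57BL/6 mice (n=3) received PF-3845 at 1 mg/kg i.p., then prodrug at […] i.p. 1 h later; comparators received prodrug alone. Vehicle was DMSO. Whole brain was taken 1 h after prodrug and homogenized in water with d₆-sobetirome internal standard. It was extracted with EtOAc/MeCN and parent acid was measured by LC-MS/MS; mean ± SEM, 2-tailed unpaired t test.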

[6] = AUC (0.5 to 6 hrs) in C57BL/6 mouse brain assessed as bezafibrate level at 9.14 umol/kg, ip by LC-MS/MS analysis; assay type: ADME, organism-based; design: time 0.5-6 hr, dose 9.14 umol/kg, route intraperitoneal; conditions: in vivo; procedure, shortened: as §2
[7] = target: T1, Fatty-acid amide hydrolase 2 (Homo sapiens, UniProt Q6GMR7); assay: Substrate activity at FAAH2 in human brain S9 fraction assessed as bezafibrate level at 100 uM measured after 15 mins by LC-MS/MS analysis; assay type: ADME, subcellular; conditions: s9, 0.25 h
T1 sequence (Q6GMR7 whole entry): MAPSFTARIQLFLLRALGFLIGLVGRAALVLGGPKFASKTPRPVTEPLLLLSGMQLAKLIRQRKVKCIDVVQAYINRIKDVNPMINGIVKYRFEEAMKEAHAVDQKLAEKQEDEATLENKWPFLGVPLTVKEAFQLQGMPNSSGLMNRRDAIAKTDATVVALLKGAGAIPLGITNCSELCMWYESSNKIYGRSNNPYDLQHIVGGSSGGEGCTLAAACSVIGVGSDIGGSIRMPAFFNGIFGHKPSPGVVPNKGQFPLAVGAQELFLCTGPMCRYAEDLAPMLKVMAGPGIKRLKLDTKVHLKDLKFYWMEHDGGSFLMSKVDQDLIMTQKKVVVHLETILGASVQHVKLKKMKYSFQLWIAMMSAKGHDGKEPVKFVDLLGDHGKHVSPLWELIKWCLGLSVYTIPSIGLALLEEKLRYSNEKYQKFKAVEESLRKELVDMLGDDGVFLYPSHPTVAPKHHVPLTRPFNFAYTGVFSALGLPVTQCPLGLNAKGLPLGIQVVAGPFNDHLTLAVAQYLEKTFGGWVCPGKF
Procedure, shortened: (§4)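 Human brain S9 at 1 mg/mL, with or without […] PF-3845, was prewarmed 5 min at 37 °C. It was incubated 15 min at 37 °C with 100 µM prodrug (final), then quenched with MeCN/DMF containing d₆-sobetirome. Parent acid was measured by LC-MS/MS. FAAH-dependent level = untreated sample (n=3) minus mean PF-3845 samples (n>2).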

[8] = AUC (0.5 to 6 hrs) in C57BL/6 mouse serum assessed as 2-(3-chloro-4-((3-((7-propyl-3-(trifluoromethyl)-benzo[d]isoxazol-6-yl)oxy)propyl)thio)phenyl)acetic acid level at 9.14 umol/kg, ip by LC-MS/MS analysis; assay type: ADME, organism-based; design: dose 9.14 umol/kg, time 0.5-6 hr, route intraperitoneal; conditions: in vivo; procedure, shortened: as §2
[9] = AUC (0.5 to 6 hrs) in C57BL/6 mouse brain assessed as 2-(3-chloro-4-((3-((7-propyl-3-(trifluoromethyl)-benzo[d]isoxazol-6-yl)oxy)propyl)thio)phenyl)acetic acid level at 9.14 umol/kg, ip by LC-MS/MS analysis; assay type: ADME, organism-based; design: time upper 6 hr, dose 9.14 umol/kg, time lower 0.5 hr, route intraperitoneal; conditions: in vivo; procedure, shortened: as §2
[10] = target: T2, Fatty-acid amide hydrolase 1 (Homo sapiens, UniProt O00519); assay: Substrate activity at FAAH1 in human brain S9 fraction assessed as 2-(3-chloro-4-((3-((7-propyl-3-(trifluoromethyl)-benzo[d]isoxazol-6-yl)oxy)propyl)thio)phenyl)acetic acid level at 100 uM measured after 15 mins by LC-MS/MS analysis; assay type: ADME, subcellular; conditions: s9, 0.25 h; procedure, shortened: as §4
T2 sequence (O00519 whole entry): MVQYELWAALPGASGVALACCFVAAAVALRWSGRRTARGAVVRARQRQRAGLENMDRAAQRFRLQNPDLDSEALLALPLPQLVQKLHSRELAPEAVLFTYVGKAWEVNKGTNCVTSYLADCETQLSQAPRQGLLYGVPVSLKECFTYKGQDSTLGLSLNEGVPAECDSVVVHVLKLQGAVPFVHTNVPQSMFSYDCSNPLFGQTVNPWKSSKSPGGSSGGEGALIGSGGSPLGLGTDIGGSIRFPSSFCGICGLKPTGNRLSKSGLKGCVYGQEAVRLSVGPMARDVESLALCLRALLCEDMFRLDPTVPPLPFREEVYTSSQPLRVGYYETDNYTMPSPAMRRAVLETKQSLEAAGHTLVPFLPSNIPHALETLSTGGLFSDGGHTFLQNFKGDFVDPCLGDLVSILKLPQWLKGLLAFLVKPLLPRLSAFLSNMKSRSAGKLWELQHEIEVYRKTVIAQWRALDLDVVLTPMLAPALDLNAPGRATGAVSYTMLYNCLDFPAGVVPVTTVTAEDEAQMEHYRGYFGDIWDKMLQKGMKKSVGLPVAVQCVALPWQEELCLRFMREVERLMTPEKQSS

[11] = Prodrug conversion in C57BL/6 mouse brain assessed as 2-(3-chloro-4-((3-((7-propyl-3-(trifluoromethyl)-benzo[d]isoxazol-6-yl)oxy)propyl)thio)phenyl)acetic acid level at 9.14 umol/kg, ip measured after 1 hr in presence of FAAH inhibitor PF-3845 by LC-MS/MS analysis; assay type: ADME, organism-based; conditions: in vivo; procedure, shortened: as §3
[12] = Brain to serum concentration ratio, Kp of the compound in C57BL/6 mouse assessed as 2-(3-chloro-4-((3-((7-propyl-3-(trifluoromethyl)-benzo[d]isoxazol-6-yl)oxy)propyl)thio)phenyl)acetic acid level at 9.14 umol/kg, ip by LC-MS/MS analysis; assay type: ADME, organism-based; procedure, shortened: as §1

With `CNC(=O)C(C)(C)Oc1ccc(CCNC(=O)c2ccc(Cl)cc2)cc1` the Kp [1] was 0.06, the AUC [2] was 470.6 ng·h/g and the Drug metabolism [3] was “Metabolite_Detected”. For the same compound, the Drug metabolism [4] was “Bld”, the Drug metabolism [5] was “Metabolite_Notdetected” and the AUC [6] was 26.3 ng·h/g. For the same compound, the Drug metabolism [7] was “Metabolite_Detected”.

In the case of `CCCc1c(OCCCSc2ccc(CC(=O)NC)cc2Cl)ccc2c(C(F)(F)F)noc12`, the AUC [8] is reported as 276.5 ng·h/g, the AUC [9] is reported as 12.64 ng·h/g and the Drug metabolism [10] is reported as “Metabolite_Notdetected”. For the same compound, the Drug metabolism [11] was “Metabolite_Notdetected” and the Kp [12] was 0.05.
